Results reported in paper PMC4687753 (Journal of the American Chemical Society, 2015).
“Also recorded” adds a separate entry of the source. *1 amine or outer side, *2 acyl side, *3 side chain or, on linkers, in order; H or OH if unused. Where a SMILES comes first, the peptide text is derived from it. Bridges are numbered along the chain shown (N, C = ends). Roman numbers before positions name the chains, in order. [ ]: non-standard residue; d: D form. X2 = O=C(O)CCC(=O)N1C[C@H](N[*:2])[C@@H](C(=O)[*:1])C1; X1 = O=C([C@H]1CCC[C@@H]1N[*:1])[*:2]; S5 = C=CCCC[C@](C)(N)C(=O)O

Tests used:
LIM-2405 = experiment: Cell killing assay; assay type: cell-based; details: LIM-2405 (colon), 10 μM, 24 hours, CellTiter-Glo, two independent experiments
Outline: (§1)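 Human tumour lines grown in RPMI with 10% FBS. Seeded at 1.5×10³ cells/well, then washed with serum-free medium after 24 h. Exposed to 10 μM test compound or DMSO in serum-free medium for 2 h, then FBS added to 10% final, for 24 h total exposure. Viability read as CellTiter-Glo luminescence (intracellular ATP) relative to DMSO; mean ± SD of two independent experiments.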

MDA-MB-231 = experiment: Cell killing assay; assay type: cell-based; details: MDA-MB-231 (mammary), 10 μM, 24 hours, CellTiter-Glo, two independent experiments
MEFs = experiment: Cell killing assay; assay type: cell-based, mouse; details: 10 μM, 24 hours, CellTiter-Glo, two independent experiments
Outline: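 Mouse embryonic fibroblasts kept in DME KELSO medium with 10% FBS, 250 μM L-asparagine and 50 μM 2-mercaptoethanol. Given 10 μM test compound or DMSO for 24 h. Viability measured by CellTiter-Glo luminescence (intracellular ATP) relative to DMSO; mean ± SD of two independent experiments.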

U937 lymphoma cells = details: CellTiter-Glo; for effect of caspase inhibitor Q-VD-OPh on loss of U937 viability: 50 μM Q-VD-OPh, 2 hours; for cell viability relative to DMSO control: U937, 10 μM, 24 hours, two independent experiments; for U937 cell viability after 2 hours of treatment: titration, 2 hours serum-free, absence of caspase inhibitor
A549 = experiment: Cell killing assay; assay type: cell-based; details: A549 (lung), 10 μM, 24 hours, CellTiter-Glo, two independent experiments
Outline: as §1

proteinase K = proteinase K (Parengyodontium album, UniProt P06873); experiment: Protease susceptibility assay; details: same conditions as t1/2
proteinase K, sequence (P06873 106-384, species assumed): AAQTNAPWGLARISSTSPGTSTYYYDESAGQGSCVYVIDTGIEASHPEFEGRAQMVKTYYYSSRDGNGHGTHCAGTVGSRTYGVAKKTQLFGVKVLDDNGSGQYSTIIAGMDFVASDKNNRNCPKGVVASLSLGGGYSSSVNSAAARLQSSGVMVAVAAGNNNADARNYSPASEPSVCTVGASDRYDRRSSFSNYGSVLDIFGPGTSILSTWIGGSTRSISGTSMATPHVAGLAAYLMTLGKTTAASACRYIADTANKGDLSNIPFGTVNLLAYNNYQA

SW480 = experiment: Cell killing assay; assay type: cell-based; details: SW480 (colon), 10 μM, 24 hours, CellTiter-Glo, two independent experiments
Outline: as §1

MDA-MB-468 = experiment: Cell killing assay; assay type: cell-based; details: MDA-MB-468 (mammary), 10 μM, 24 hours, CellTiter-Glo, two independent experiments
Mcl-1 = Mcl-1 (Homo sapiens, UniProt Q07820); experiment: SPR solution competition assay; assay type: binding
Mcl-1, sequence (Q07820 171-327 limits assumed): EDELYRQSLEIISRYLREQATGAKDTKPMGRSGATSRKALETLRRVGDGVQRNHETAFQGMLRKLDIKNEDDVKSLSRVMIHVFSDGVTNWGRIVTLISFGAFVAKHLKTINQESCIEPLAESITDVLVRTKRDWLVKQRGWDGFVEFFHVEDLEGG

Bcl-2 = Bcl-2 (Homo sapiens, UniProt P10415); experiment: SPR solution competition assay; assay type: binding
Bcl-2, sequence (P10415 1-217 limits assumed): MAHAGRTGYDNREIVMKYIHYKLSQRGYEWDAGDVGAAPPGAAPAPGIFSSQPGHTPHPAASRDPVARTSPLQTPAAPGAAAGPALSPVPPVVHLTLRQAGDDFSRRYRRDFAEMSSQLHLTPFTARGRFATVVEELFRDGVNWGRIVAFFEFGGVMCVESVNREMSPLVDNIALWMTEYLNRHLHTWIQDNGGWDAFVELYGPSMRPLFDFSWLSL

Bcl-xL = Bcl-xL (Homo sapiens, UniProt Q07817); experiment: SPR solution competition assay; assay type: binding
Bcl-xL, sequence (Q07817 1-209 limits assumed, species assumed): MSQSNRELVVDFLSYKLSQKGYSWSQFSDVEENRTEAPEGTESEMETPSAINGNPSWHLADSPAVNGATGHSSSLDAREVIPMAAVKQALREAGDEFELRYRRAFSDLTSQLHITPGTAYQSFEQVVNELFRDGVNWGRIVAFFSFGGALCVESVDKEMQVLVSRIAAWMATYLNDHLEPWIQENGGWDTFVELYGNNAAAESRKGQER

[1] = system: wild-type mouse embryonic fibroblasts (MEFs); experiment: Cytochrome c release assay, permeabilized cells; assay type: cell-based; details: digitonin-permeabilized wt MEFs, 10 μM peptide, 1 hour, western blot
[2] = system: bax−/−/bak−/− mouse embryonic fibroblasts (MEFs); experiment: Cytochrome c release assay, permeabilized cells; assay type: cell-based; details: digitonin-permeabilized bax−/−/bak−/− MEFs, 10 μM peptide, 1 hour, western blot
[3] = system: unpermeabilized U937 cells; experiment: Cytochrome c release assay, unpermeabilized cells; assay type: cell-based; details: unpermeabilized U937, 10 μM peptide, 3 hours at 37°C, western blot

Row | Compound | cell viability relative to DMSO control (LIM-2405) | cell viability relative to DMSO control (MDA-MB-231) | cell viability relative to DMSO control (MEFs) | effect of caspase inhibitor Q-VD-OPh on loss of U937 viability (U937 lymphoma cells) | cell viability relative to DMSO control (U937 lymphoma cells) | U937 cell viability after 2 hours of treatment (U937 lymphoma cells) | cell viability relative to DMSO control (A549) | increase in half-life relative to α-Bim (proteinase K) | cell viability relative to DMSO control (SW480) | cell viability relative to DMSO control (MDA-MB-468) | IC50 (Mcl-1) [nM] | IC50 (Bcl-2) [nM] | IC50 (Bcl-xL) [nM] | cytochrome c release from pellet fraction to soluble cytosolic fraction [1] | increase in half-life relative to the stapled peptide α-1 (proteinase K) [fold] | cytochrome c release from pellet fraction to soluble cytosolic fraction [2] | location of cytochrome c after treatment of intact cells [3]
1 | CC[C@H](C)[C@H](NC(C)=O)C(=O)N[C@@H](Cc1c[nH]c2ccccc12)C(=O)N[C@H](C(=O)N[C@@H](C)C(=O)N[C@@H](CCC(N)=O)C(=O)N[C@@H](CCC(=O)O)C(=O)N[C@@H](CC(C)C)C(=O)N[C@@H](CCCNC(=N)N)C(=O)N[C@@]1(C)CCC/C=C\CCC[C@@](C)(C(=O)N[C@@H](Cc2ccccc2)C(=O)N[C@@H](CC(N)=O)C(=O)N[C@@H](C)C(=O)N[C@@H](Cc2ccc(O)cc2)C(=O)N[C@@H](Cc2ccc(O)cc2)C(=O)N[C@@H](C)C(=O)N[C@@H](CCCNC(=N)N)C(=O)N[C@@H](CCCNC(=N)N)C(N)=O)NC(=O)[C@H](CC(=O)O)NC(=O)CNC(=O)[C@H]([C@@H](C)CC)NC1=O)[C@@H](C)CC [α-1, reference compound] | no significant cell death | no significant cell death | essentially no effect | attenuated by Q-VD-OPh | efficiently killing U937 lymphoma cells | significant reduction in cell viability | no significant cell death | ~ 6 fold | no significant cell death | no significant cell death | – | – | – | – | – | – | –
2 | C=CCCC[C@](C)(NC(=O)[C@H](CC(=O)O)NC(=O)CNC(=O)[C@@H](NC(=O)[C@](C)(CCCC=C)NC(=O)[C@H](CCCNC(=N)N)NC(=O)[C@H](CC(C)C)NC(=O)[C@H](CCC(=O)O)NC(=O)[C@H](CCC(N)=O)NC(=O)[C@H](C)NC(=O)[C@@H](NC(=O)[C@H](Cc1c[nH]c2ccccc12)NC(=O)[C@@H](NC(C)=O)[C@@H](C)CC)[C@@H](C)CC)[C@@H](C)CC)C(=O)N[C@@H](Cc1ccccc1)C(=O)N[C@@H](CC(N)=O)C(=O)N[C@@H](C)C(=O)N[C@@H](Cc1ccc(O)cc1)C(=O)N[C@@H](Cc1ccc(O)cc1)C(=O)N[C@@H](C)C(=O)N[C@@H](CCCNC(=N)N)C(=O)N[C@@H](CCCNC(=N)N)C(N)=O [α-1-LIN] | – | – | – | – | – | – | – | – | – | – | 4 | 189 | 80 | – | – | – | –
3 | CC[C@H](C)[C@H](NC(C)=O)C(=O)N[C@H]1CCC[C@@H]1C(=O)N[C@H](C(=O)N[C@@H](C)C(=O)N[C@@H](CCC(N)=O)C(=O)N[C@H]1CN(C(=O)CCC(=O)O)C[C@@H]1C(=O)N[C@@H](CC(C)C)C(=O)N[C@@H](CCCNC(=N)N)C(=O)N[C@@]1(C)CCC/C=C\CCC[C@@](C)(C(=O)N[C@@H](Cc2ccccc2)C(=O)N[C@@H](CC(N)=O)C(=O)N[C@H]2CCC[C@@H]2C(=O)N[C@@H](Cc2ccc(O)cc2)C(=O)N[C@@H](Cc2ccc(O)cc2)C(=O)N[C@@H](C)C(=O)N[C@@H](CCCNC(=N)N)C(=O)N[C@@H](CCCNC(=N)N)C(N)=O)NC(=O)[C@H](CC(=O)O)NC(=O)CNC(=O)[C@H]([C@@H](C)CC)NC1=O)[C@@H](C)CC [α/β-1] (I: LR[S5]IGD[S5]FN[X1]YYARR-NH2 / II: Ac-I[X1]IAQ; staple (Z) I:3-I:7; linker I:N-II:C via X2) | no significant cell death | no significant cell death | essentially no effect | attenuated by Q-VD-OPh | potently impacted U937 lymphoma cell viability | significant reduction in cell viability | no significant cell death | > 500 fold | no significant cell death | no significant cell death | – | – | – | able to induce cytochrome c release | > 90 | but not in bax^−/−/bak^−/− MEFs | most of the cytochrome c was present in the soluble fraction
4 | CC[C@H](C)[C@H](NC(C)=O)C(=O)N[C@H]1CCC[C@@H]1C(=O)N[C@H](C(=O)N[C@@H](C)C(=O)N[C@@H](CCC(N)=O)C(=O)N[C@H]1CN(C(=O)CCC(=O)O)C[C@@H]1C(=O)N[C@@H](CC(C)C)C(=O)N[C@@H](CCCNC(=N)N)C(=O)N[C@H]1CCC[C@@H]1C(=O)N[C@H](C(=O)NCC(=O)N[C@@H](CC(=O)O)C(=O)N[C@H]1CCC[C@@H]1C(=O)N[C@@H](Cc1ccccc1)C(=O)N[C@@H](CC(N)=O)C(=O)N[C@H]1CCC[C@@H]1C(=O)N[C@@H](Cc1ccc(O)cc1)C(=O)N[C@@H](Cc1ccc(O)cc1)C(=O)N[C@@H](C)C(=O)N[C@@H](CCCNC(=N)N)C(=O)N[C@@H](CCCNC(=N)N)C(N)=O)[C@@H](C)CC)[C@@H](C)CC [α/β-2] (I: LR[X1]IGD[X1]FN[X1]YYARR-NH2 / II: Ac-I[X1]IAQ; linker I:N-II:C via X2) | – | – | – | – | – | – | – | – | – | – | – | – | – | Slightly less cytochrome c release; also recorded: able to induce cytochrome c release | – | but not in bax^−/−/bak^−/− MEFs | cytochrome c exclusively in the pellet
